Laboratory results reported in ChEMBL document CHEMBL4699391, “Conversion of amino acids to aryl/heteroaryl ethanol metabolites using human CYP2D6-expressing live baker''s yeast” (RSC Med Chem, 2020).
Activity calls are given as the source filed them.

Legend:
[1] = molecular target: BDNF/NT-3 growth factors receptor (Homo sapiens) (UniProt Q16620); assay: Induction of TrkB activation in human SH-SY5Y cells assessed as increase in phosphorylated TrkB level at 10 uM after 4 hrs by Western blot analysis; format: cell-based; settings: filed as activator
[2] = test system: N2a; assay: Neuroprotective activity against corticosterone-induced neurotoxicity in mouse N2a cells assessed as increase in cell viability at 10 uM preincubated for 24 hrs followed by corticosterone addition and measured after 24 hrs; format: functional, cell-based; settings: time 48.0 hrs
How it was run: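 Mouse neuroblastoma N2a cells were pretreated with test compound for 24 hrs. They were then co-treated with the neurotoxin, printed as cortisone, at 400 μM for a further 24 hrs before neuroprotection was assessed. P value thresholds were ≤0.05, <0.01 and 0.001.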

[3] = test system: SH-SY5Y; assay: Neuroprotective activity against corticosterone-induced neurotoxicity in human SH-SY5Y cells assessed as induction of BDNF neurotropic response at 10 uM preincubated for 2 hrs followed by corticosterone addition and measured after 4 hrs by ELISA; format: functional, cell-based; settings: time 6.0 hrs
[4] = molecular target: BDNF/NT-3 growth factors receptor (Homo sapiens) (UniProt Q16620); assay: Induction of TrkB activation in human SH-SY5Y cells assessed as increase in Akt phosphorylation at 10 uM after 4 hrs by Western blot analysis; format: cell-based; settings: filed as activator
[5] = molecular target: BDNF/NT-3 growth factors receptor (Homo sapiens) (UniProt Q16620); assay: Induction of TrkB activation in human SH-SY5Y cells assessed as increase in ERK1/2 phosphorylation at 10 uM after 4 hrs by Western blot analysis; format: cell-based; settings: filed as activator
[6] = test system: N2a; assay: Neuroprotective activity against corticosterone-induced neurotoxicity in mouse N2a cells assessed as increase in cell viability at 5 nM preincubated for 24 hrs followed by corticosterone addition and measured after 24 hrs; format: functional, cell-based; settings: time 48.0 hrs
[7] = test system: SH-SY5Y; assay: Neuroprotective activity against corticosterone-induced neurotoxicity in human SH-SY5Y cells assessed as induction of BDNF neurotropic response at 5 nM preincubated for 2 hrs followed by corticosterone addition and measured after 4 hrs by ELISA; format: functional, cell-based; settings: time 6.0 hrs
[8] = molecular target: BDNF/NT-3 growth factors receptor (Homo sapiens) (UniProt Q16620); assay: Induction of TrkB activation in human SH-SY5Y cells assessed as increase in phosphorylated TrkB level at 5 nM after 4 hrs by Western blot analysis; format: cell-based; settings: filed as activator
[9] = molecular target: BDNF/NT-3 growth factors receptor (Homo sapiens) (UniProt Q16620); assay: Induction of TrkB activation in human SH-SY5Y cells assessed as increase in Akt phosphorylation at 5 nM after 4 hrs by Western blot analysis; format: cell-based; settings: filed as activator
[10] = molecular target: BDNF/NT-3 growth factors receptor (Homo sapiens) (UniProt Q16620); assay: Induction of TrkB activation in human SH-SY5Y cells assessed as increase in ERK1/2 phosphorylation at 5 nM after 4 hrs by Western blot analysis; format: cell-based; settings: filed as activator

Sequence of BDNF/NT-3 growth factors receptor (Homo sapiens) (Q16620 32-822 limits assumed): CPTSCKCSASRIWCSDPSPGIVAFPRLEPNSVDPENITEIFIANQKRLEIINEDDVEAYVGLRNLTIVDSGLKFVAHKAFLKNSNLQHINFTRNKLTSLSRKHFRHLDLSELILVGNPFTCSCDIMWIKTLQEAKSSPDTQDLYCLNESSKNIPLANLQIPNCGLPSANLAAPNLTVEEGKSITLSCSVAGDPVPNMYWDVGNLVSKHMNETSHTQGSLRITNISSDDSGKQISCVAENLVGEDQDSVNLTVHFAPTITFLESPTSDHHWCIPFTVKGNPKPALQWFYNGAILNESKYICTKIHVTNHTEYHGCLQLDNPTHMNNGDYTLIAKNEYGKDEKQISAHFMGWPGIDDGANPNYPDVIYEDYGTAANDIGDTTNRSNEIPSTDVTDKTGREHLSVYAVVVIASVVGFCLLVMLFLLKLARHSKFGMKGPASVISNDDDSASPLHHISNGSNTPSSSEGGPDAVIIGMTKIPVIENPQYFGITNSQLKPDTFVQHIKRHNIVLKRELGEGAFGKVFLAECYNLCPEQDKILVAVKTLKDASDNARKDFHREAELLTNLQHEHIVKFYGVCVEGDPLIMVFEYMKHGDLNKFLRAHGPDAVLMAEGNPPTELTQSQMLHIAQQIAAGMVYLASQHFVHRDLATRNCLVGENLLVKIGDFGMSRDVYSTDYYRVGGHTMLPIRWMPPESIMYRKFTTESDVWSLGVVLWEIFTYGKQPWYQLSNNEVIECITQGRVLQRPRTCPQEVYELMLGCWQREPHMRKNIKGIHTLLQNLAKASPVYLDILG

Row | Activity [1] | Activity [4] | Activity [5] | Activity [8] | Activity [9] | Activity [10] | SMILES | Activity [2] | Activity [3] | Activity [6] | Activity [7]
1 | Active | Active | Active | – | – | – | OCCc1ccc(O)cc1 | Active | Active | – | –
2 | Active | Active | Active | – | – | – | OCCc1c[nH]c2ccccc12 | Active | Active | – | –
3 | – | – | – | Active | Active | Active | O=c1cc(-c2ccccc2)oc2c(O)c(O)ccc12 | – | – | Active | Active
